The text below walks through data of ChEMBL document CHEMBL1122723, “Potential antitumor agents: synthesis and biological properties of aliphatic amino acid 9-hydroxyellipticinium derivatives” (1984).

In assay [1] the test system is Mus musculus. Briefly: Percent Increase in life span (ILS) over controls (10e5 L1210 leukemia cells) at LD0/2 by ip administration of the drug into mouse (single injection 2 hr after cell grafting). It is filed as functional. Summed up: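 DBA/2 mice were inoculated with 10⁵ L1210 cells and then given one intraperitoneal dose at LD0/2, the LD0 being the highest nonlethal single ip dose. Life span was compared with untreated controls as ILS = (T − C)/C × 100. ILS > 25% was counted as a significant antitumor effect.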

The subject of another assay is L1210. Briefly: Dose that reduces the L1210 leukemia cell growth in vitro by 50% after 48 hr as compared to controls. It is filed as functional. Particulars: Mus musculus, L1210, 48 h; read-out: ID50 (the source's name). Summed up:
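L1210 leukemia cells were grown in vitro with graded drug doses for 48 h. ID50 is the dose that reduces cell growth by 50% versus controls, read from a regression line of % growth inhibition against log dose. 50% inhibition corresponds to a twofold increase in generation time.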

The next assay concerns Salmonella typhimurium. In words: Compound was evaluated for the effective dose, as compared to controls against Salmonella typhimurium TA98. To be noted: read-out: ED50 (the source's name).
The test system of assay [2] is Mus musculus. In words: Compound tested in vivo for highest […] administered intraperitoneally that reduces the L1210 leukemia cell growth. It is filed as functional. Summed up:
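Highest nonlethal dose (LD0) found for each compound after one intraperitoneal injection into DBA/2 mice.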

In another assay the test system is Nucleic Acid. Briefly: Apparent binding constant (Kapp) for calf thymus DNA was measured by competition with ethidium bromide. To be noted: Bos taurus. It is filed as nucleic-acid assay. Summed up: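 Calf thymus DNA binding measured by ethidium bromide competition in 0.2 M Tris-HCl buffer, pH 7.40. Apparent binding constants were derived from Scatchard plots.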

In a further assay the test system is Escherichia coli. Briefly: Compound was evaluated for the effective dose, as compared to controls against Escherichia coli BL 101. It is filed as functional. To be noted: read-out: ED50 (the source's name). In short, it runs like this:
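Bacteriostatic test on E. coli BL 101, a quaternary-ammonium-sensitive strain, and on Salmonella typhimurium TA 98. Inocula from master plates were grown overnight at 37 °C and diluted 1000-fold in the same medium. Cultures were shaken at 37 °C, with drugs added after 2 h of growth at graded concentrations. Growth was followed by turbidity at 650 nm. ED50 is the dose halving growth rate versus controls, from a regression of % inhibition on log dose.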

pEC50, pIC50: −log10 of the molar value.

For the compound `Cc1c2cc[n+](C)cc2c(C)c2c1[nH]c1ccc(O)c(/N=C(\CC(C)C)C(=O)O)c12`, in the assay with Mus musculus [1], the ILS came out at 35. In addition, the pIC50 in the assay on L1210 is 6.55. Moreover, the results for the pEC50 in the assay on Salmonella typhimurium and in the assay on Escherichia coli were 5.63 and 6.12, respectively. Further, the LD0 with Mus musculus [2] turned out to be 10 mg/kg. For the same compound, in the assay on Nucleic Acid, the K app is 260000 M⁻¹.

In the assay on Mus musculus [1], `Cc1c2cc[n+](C)cc2c(C)c2c1[nH]c1ccc(O)c(/N=C(/C(=O)O)C(C)C)c12` returned an ILS of 31.5. For the same compound, the pIC50 in the assay on L1210 is 6.51. Also, the pEC50 with Salmonella typhimurium was 5.78; with Escherichia coli, 6.74. For the same compound, in the assay with Mus musculus [2], the LD0 is 15 mg/kg. For the same compound, in the assay with Nucleic Acid, the K app turned out to be 210000 M⁻¹.

Regarding `Cc1c2cc[n+](C)cc2c(C)c2c1[nH]c1ccc(O)c(/N=C/C(=O)O)c12`, the ILS in the assay on Mus musculus [1] was 0. Besides, in the assay with L1210, the pIC50 is 6.27. Also, the pEC50 was 4.00 with Salmonella typhimurium and 5.50 in the assay with Escherichia coli. In addition, the LD0 with Mus musculus [2] is 20 mg/kg. The K app with Nucleic Acid was 80000 M⁻¹.

The compound `Cc1c2cc[n+](C)cc2c(C)c2c1[nH]c1ccccc12` registered an ILS in the assay on Mus musculus [1] of 22. Besides, the LD0 with Mus musculus [2] stood at 12.5 mg/kg. Besides, the K app in the assay on Nucleic Acid is 230000 M⁻¹.

In the assay with Mus musculus [1], `C/C(=N\c1c(O)ccc2[nH]c3c(C)c4cc[n+](C)cc4c(C)c3c12)C(=O)O` came in with an ILS of 23. Also, the pIC50 in the assay with L1210 was 6.70. Besides, the pEC50 in the assay on Salmonella typhimurium was 4.30; with Escherichia coli, 5.71. The compound also had an LD0 with Mus musculus [2] of 20 mg/kg. Also, the K app in the assay with Nucleic Acid amounted to 470000 M⁻¹.

`Cc1c2cc[n+](C)cc2c(C)c2c1[nH]c1ccc(O)cc12` [ELLIPTINIUM]: the ILS with Mus musculus [1] was 53. In addition, the pIC50 in the assay on L1210 is 7.30. Moreover, in the assay on Mus musculus [2], the LD0 was 5 mg/kg. The K app in the assay with Nucleic Acid was 1.3e+06 M⁻¹. In addition, the pEC50 with Escherichia coli is 5.45.
